# According to ChEMBL document CHEMBL5705898 (Proc Natl Acad Sci U S A, 2014):
# Tests used:
# [1] = molecular target: T1, Histone-lysine N-methyltransferase SETD7 (Homo sapiens, UniProt Q8WTS6); assay: Inhibition of wildtype full length human SETD7 (1 to 366 residues) expressed in Escherichia coli BL21 (DE3) V2R-pRARE using biotinylated H3 (1-25) peptide as substrate incubated for 1 hrs in presence of 3H-SAM by radioactivity based assay
# T1 sequence (Q8WTS6 whole entry): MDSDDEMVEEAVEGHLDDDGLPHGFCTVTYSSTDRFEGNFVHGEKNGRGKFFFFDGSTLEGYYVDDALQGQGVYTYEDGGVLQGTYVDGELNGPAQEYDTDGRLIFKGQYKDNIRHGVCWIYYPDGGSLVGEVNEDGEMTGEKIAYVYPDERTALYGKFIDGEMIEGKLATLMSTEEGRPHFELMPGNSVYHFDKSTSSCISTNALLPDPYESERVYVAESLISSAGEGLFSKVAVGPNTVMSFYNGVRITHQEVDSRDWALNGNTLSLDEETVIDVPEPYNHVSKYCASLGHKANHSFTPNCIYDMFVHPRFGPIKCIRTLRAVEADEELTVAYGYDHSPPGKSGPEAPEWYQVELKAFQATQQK
# [2] = Inhibition of SETD7 H252W mutant (unknown origin) using biotinylated H3 (1-25) peptide as substrate incubated for 1 hrs in presence of 3H-SAM by radioactivity based assay; design: species or system Homo sapiens
# Procedure, shortened: (§1)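 Scintillation proximity assay on recombinant E. coli-expressed human SETD7(1–366) mutant forms. Read-out was incorporation of the ³H-methyl group from ³H-SAM into histone H3(1–25) peptide, with 2 µM SAM, 2 µM H3(1–25) and 2 nM enzyme. IC50 is given as the mean ± SD of triplicate runs.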
# [3] = Inhibition of SETD7 D256A mutant (unknown origin) using biotinylated H3 (1-25) peptide as substrate incubated for 1 hrs in presence of 3H-SAM by radioactivity based assay; design: species or system Homo sapiens; procedure, shortened: as §1
# [4] = molecular target: Adenosine receptor A2a (Homo sapiens) (UniProt P29274); assay: Inhibition of human A2A receptor at 10 uM relative to control
# [5] = molecular target: Adenosine receptor A3 (Homo sapiens) (UniProt P0DMS8); assay: Inhibition of human A3 receptor at 10 uM relative to control
# Adenosine receptor A3 (Homo sapiens), sequence (P0DMS8 whole entry): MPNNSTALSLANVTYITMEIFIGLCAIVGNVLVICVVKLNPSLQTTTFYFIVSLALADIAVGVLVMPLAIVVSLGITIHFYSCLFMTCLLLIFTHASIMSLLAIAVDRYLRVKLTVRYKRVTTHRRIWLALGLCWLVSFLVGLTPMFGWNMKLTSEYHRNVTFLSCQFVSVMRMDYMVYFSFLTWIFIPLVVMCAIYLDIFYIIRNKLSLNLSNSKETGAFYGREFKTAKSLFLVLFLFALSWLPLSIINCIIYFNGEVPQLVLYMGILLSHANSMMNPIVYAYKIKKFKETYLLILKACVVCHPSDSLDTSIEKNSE
# [6] = molecular target: Beta-2 adrenergic receptor (Homo sapiens) (UniProt P07550); assay: Inhibition of human beta 2 receptor at 10 uM relative to control
# [7] = molecular target: Apelin receptor (Homo sapiens) (UniProt P35414); assay: Inhibition of human APJ at 10 uM relative to control
# [8] = molecular target: Cholecystokinin receptor type A (Homo sapiens) (UniProt P32238); assay: Inhibition of human CCK1 receptor at 10 uM relative to control
# [9] = molecular target: Corticotropin-releasing factor receptor 1 (Homo sapiens) (UniProt P34998); assay: Inhibition of human CRF1 receptor at 10 uM relative to control
# Corticotropin-releasing factor receptor 1 (Homo sapiens), sequence (P34998 whole entry): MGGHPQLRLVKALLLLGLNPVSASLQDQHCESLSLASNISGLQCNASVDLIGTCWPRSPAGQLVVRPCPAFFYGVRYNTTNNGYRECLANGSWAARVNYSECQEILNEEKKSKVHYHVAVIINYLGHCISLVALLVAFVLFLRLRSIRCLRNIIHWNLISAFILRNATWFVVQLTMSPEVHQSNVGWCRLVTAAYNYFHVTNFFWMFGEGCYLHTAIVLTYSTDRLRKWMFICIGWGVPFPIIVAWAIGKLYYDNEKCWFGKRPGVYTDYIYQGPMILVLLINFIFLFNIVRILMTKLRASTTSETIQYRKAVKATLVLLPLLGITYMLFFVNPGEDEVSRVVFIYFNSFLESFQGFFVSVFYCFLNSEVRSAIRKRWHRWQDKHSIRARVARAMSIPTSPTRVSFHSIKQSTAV
# [10] = molecular target: Glutamate receptor ionotropic AMPA (Homo sapiens) (UniProt P48058+P42263+P42262+P42261); assay: Inhibition of human AMPA receptor at 10 uM relative to control; assay type: protein-complex assay
# [11] = molecular target: Glutamate [NMDA] receptor (Homo sapiens) (UniProt Q05586+Q12879+Q13224+O15399+O60391+Q14957+Q8TCU5); assay: Inhibition of NMDA receptor (unknown origin) at 10 uM relative to control; assay type: protein-complex assay
# [12] = organism: Homo sapiens; assay: Inhibition of strychnine-insensitive glycine receptor (unknown origin) at 10 uM relative to control
# [13] = molecular target: Histamine H3 receptor (Homo sapiens) (UniProt Q9Y5N1); assay: Inhibition of human H3 receptor at 10 uM relative to control
# Histamine H3 receptor (Homo sapiens), sequence (Q9Y5N1 whole entry): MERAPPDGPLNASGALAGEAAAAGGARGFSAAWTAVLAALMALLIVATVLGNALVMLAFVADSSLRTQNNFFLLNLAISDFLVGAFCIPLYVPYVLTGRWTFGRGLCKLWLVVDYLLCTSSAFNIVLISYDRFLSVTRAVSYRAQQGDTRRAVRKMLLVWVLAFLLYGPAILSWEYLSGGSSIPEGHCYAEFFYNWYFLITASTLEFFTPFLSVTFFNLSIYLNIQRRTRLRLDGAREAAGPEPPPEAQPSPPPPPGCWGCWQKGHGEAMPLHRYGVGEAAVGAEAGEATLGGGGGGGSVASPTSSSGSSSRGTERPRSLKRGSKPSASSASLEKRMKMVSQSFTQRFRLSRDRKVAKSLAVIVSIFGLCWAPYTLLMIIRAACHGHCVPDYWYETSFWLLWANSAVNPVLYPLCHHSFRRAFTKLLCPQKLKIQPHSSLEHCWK
# [14] = molecular target: MAO-A (Amine oxidase [flavin-containing] A) (Homo sapiens, UniProt P21397); assay: Inhibition of MAO-A (unknown origin) at 10 uM relative to control
# [15] = molecular target: Motilin receptor (Homo sapiens, UniProt O43193); assay: Inhibition of human motilin receptor at 10 uM relative to control
# Motilin receptor, sequence (O43193 whole entry): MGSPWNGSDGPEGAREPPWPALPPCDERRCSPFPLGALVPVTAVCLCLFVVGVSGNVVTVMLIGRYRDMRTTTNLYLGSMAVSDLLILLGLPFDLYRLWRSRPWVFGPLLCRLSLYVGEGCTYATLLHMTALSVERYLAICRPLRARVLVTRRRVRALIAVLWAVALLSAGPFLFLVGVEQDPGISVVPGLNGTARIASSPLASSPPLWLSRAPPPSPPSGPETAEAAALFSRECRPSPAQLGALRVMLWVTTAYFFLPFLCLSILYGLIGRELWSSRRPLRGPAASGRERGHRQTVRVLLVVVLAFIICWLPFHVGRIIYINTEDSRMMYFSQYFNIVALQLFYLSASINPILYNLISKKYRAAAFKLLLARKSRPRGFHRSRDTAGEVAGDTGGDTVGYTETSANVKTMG
# [16] = molecular target: Muscarinic acetylcholine receptor M1 (Homo sapiens) (UniProt P11229); assay: Inhibition of human M1 receptor at 10 uM relative to control
# Muscarinic acetylcholine receptor M1 (Homo sapiens), sequence (P11229 whole entry): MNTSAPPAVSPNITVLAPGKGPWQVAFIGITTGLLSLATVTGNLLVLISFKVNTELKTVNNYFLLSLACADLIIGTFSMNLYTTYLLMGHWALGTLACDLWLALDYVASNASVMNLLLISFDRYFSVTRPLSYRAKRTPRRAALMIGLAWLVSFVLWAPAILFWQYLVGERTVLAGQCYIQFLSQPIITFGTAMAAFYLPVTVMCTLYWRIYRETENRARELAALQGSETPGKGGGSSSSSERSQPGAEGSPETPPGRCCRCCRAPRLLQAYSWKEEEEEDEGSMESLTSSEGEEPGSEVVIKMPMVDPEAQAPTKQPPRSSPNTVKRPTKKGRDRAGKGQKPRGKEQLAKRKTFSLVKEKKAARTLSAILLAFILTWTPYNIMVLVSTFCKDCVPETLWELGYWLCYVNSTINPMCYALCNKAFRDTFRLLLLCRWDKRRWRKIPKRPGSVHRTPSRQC
# [17] = molecular target: Muscarinic acetylcholine receptor M3 (Homo sapiens) (UniProt P20309); assay: Inhibition of human M3 receptor at 10 uM relative to control
# Muscarinic acetylcholine receptor M3 (Homo sapiens), sequence (P20309 whole entry, looked up): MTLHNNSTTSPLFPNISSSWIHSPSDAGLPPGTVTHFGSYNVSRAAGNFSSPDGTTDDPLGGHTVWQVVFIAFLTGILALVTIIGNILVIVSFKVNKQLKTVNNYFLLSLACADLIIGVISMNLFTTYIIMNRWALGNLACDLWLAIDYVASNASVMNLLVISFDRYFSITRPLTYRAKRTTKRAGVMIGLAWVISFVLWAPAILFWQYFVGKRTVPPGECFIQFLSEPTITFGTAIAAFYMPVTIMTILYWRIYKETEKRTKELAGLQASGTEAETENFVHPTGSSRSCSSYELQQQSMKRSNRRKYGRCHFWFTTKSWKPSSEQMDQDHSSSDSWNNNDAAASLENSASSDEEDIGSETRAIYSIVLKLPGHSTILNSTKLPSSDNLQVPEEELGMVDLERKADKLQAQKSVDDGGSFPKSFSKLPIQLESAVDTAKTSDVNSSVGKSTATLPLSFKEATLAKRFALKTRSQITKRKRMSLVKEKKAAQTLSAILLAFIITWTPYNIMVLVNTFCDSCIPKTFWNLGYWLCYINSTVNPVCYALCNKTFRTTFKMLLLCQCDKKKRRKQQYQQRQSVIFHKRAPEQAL
# [18] = organism: Homo sapiens; assay: Inhibition of human NOP(ORL1) at 10 uM relative to control
# [19] = molecular target: Prostaglandin F2-alpha receptor (Homo sapiens) (UniProt P43088); assay: Inhibition of human FP receptor at 10 uM relative to control
# Prostaglandin F2-alpha receptor (Homo sapiens), sequence (P43088 whole entry): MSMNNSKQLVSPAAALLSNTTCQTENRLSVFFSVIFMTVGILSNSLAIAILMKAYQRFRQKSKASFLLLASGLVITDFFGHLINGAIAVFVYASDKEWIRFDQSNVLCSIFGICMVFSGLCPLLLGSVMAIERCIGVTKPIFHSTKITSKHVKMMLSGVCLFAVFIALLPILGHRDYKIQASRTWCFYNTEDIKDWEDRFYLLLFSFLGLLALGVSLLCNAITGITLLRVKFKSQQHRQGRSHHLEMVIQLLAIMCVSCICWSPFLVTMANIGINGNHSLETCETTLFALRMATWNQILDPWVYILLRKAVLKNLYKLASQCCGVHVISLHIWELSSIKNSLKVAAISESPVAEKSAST
# [20] = molecular target: Prostacyclin receptor (Homo sapiens) (UniProt P43119); assay: Inhibition of human IP (PGI2) receptor at 10 uM relative to control
# [21] = molecular target: 5-hydroxytryptamine receptor 1B (Homo sapiens) (UniProt P28222); assay: Inhibition of 5-HT1B receptor (unknown origin) at 10 uM relative to control
# [22] = molecular target: 5-hydroxytryptamine receptor 2B (Homo sapiens) (UniProt P41595); assay: Inhibition of human 5-HT2B receptor at 10 uM relative to control
# [23] = molecular target: Estrogen receptor (Homo sapiens) (UniProt P03372); assay: Inhibition of human ERalpha at 10 uM relative to control
# Estrogen receptor (Homo sapiens), sequence (P03372 whole entry): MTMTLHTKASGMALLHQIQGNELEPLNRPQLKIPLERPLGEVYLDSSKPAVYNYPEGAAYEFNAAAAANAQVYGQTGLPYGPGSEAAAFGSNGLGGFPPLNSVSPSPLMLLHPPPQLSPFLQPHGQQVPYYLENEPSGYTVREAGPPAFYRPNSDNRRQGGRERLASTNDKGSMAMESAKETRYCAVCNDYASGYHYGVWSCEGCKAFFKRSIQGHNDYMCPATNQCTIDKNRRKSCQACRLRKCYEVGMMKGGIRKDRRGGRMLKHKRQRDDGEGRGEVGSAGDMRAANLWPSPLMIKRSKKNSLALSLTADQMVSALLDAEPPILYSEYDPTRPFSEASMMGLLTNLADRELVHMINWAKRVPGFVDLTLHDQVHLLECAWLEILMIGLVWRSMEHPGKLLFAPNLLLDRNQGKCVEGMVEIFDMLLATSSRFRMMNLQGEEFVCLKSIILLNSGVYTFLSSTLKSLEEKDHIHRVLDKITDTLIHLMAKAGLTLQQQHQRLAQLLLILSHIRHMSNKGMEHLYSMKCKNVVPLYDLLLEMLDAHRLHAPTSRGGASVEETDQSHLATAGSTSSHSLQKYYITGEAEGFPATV
# [24] = organism: Homo sapiens; assay: Inhibition of Ca2+ channel L, verapamil site (unknown origin) at 10 uM relative to control
# [25] = molecular target: Sodium-dependent dopamine transporter (Homo sapiens) (UniProt Q01959); assay: Inhibition of human dopamine transporter at 10 uM relative to control
# Sodium-dependent dopamine transporter (Homo sapiens), sequence (Q01959 whole entry): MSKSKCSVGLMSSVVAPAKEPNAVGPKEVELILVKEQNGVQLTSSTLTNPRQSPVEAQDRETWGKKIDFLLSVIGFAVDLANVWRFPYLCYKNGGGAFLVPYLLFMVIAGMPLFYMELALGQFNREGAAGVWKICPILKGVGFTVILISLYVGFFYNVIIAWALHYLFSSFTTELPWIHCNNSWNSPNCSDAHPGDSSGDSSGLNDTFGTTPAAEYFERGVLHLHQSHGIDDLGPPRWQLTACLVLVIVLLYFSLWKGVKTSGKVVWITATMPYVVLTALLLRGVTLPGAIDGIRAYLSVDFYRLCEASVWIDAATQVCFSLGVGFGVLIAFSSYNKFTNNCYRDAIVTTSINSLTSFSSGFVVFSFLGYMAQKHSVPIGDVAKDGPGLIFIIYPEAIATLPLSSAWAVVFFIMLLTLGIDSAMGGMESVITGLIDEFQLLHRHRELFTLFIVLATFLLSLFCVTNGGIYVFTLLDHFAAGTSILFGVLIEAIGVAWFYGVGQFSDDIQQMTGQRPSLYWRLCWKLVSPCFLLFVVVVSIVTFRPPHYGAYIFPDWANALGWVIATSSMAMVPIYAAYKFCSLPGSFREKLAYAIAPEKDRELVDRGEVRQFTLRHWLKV
# [26] = molecular target: Nitric oxide synthase, inducible (Homo sapiens) (UniProt P35228); assay: Inhibition of inducible NOS (unknown origin) at 10 uM relative to control
# [27] = molecular target: 3',5'-cyclic-AMP phosphodiesterase 4D (Homo sapiens) (UniProt Q08499); assay: Inhibition of human PDE4D2 at 10 uM relative to control
# [28] = molecular target: Caspase-3 (Homo sapiens) (UniProt P42574); assay: Inhibition of human caspase-3 at 10 uM relative to control
# Caspase-3 (Homo sapiens), sequence (P42574 29-175 limits assumed): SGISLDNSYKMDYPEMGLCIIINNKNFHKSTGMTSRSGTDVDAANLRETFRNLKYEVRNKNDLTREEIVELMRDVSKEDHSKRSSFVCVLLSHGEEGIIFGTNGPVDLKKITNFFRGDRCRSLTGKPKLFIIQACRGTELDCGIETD
# Caspase-3 (Homo sapiens), sequence (P42574 176-277 limits assumed): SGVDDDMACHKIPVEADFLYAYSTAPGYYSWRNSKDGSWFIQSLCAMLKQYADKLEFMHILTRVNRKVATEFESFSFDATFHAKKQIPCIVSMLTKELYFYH
# [29] = molecular target: Interstitial collagenase (Homo sapiens) (UniProt P03956); assay: Inhibition of human MMP-1 at 10 uM relative to control
# Interstitial collagenase (Homo sapiens), sequence (P03956 whole entry): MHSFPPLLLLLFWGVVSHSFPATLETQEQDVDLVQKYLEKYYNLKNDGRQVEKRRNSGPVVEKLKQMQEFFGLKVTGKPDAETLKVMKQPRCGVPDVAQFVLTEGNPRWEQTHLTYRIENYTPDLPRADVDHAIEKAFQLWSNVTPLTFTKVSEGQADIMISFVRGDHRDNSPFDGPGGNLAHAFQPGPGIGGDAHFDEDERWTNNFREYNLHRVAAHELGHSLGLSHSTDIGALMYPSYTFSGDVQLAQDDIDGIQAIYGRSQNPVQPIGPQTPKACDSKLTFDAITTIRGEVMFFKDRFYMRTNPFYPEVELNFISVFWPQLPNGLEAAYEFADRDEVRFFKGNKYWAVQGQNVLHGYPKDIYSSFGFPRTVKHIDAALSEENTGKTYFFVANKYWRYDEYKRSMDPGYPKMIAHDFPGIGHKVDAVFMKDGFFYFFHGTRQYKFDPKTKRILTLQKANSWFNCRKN
# [30] = molecular target: Calcium/calmodulin-dependent protein kinase type II subunit alpha (Homo sapiens) (UniProt Q9UQM7); assay: Inhibition of human CaMK2alpha at 10 uM relative to control
# [31] = molecular target: Mitogen-activated protein kinase 14 (Homo sapiens) (UniProt Q16539); assay: Inhibition of human P38alpha kinase at 10 uM relative to control
# [32] = molecular target: Catechol O-methyltransferase (Homo sapiens) (UniProt P21964); assay: Inhibition of COMT (unknown origin) at 10 uM relative to control
# [33] = molecular target: Alpha-2B adrenergic receptor (Homo sapiens, UniProt P18089); assay: Inhibition of human alpha 2B receptor
# [34] = molecular target: Kappa-type opioid receptor (Homo sapiens, UniProt P41145); assay: Inhibition of human kappa opioid receptor
# [35] = Inhibition of Ca2+ channel L, diltiazem site (unknown origin); design: species or system Homo sapiens
compound,measurement,setting,value
O=C([C@@H](Cc1cccc(C(F)(F)F)c1)NS(=O)(=O)c1cc(F)c2c(c1)CCNC2)N1CCCC1,IC50,[1],2 nM
same,IC50,[2],2630 nM
same,IC50,[3],1200 nM
same,inhibition,[4],18%
same,inhibition,[5],12%
same,inhibition,[6],-4%
same,inhibition,[7],-5%
same,inhibition,[8],8%
same,inhibition,[9],-7%
same,inhibition,[10],2%
same,inhibition,[11],-8%
same,inhibition,[12],-1%
same,inhibition,[13],-1%
same,inhibition at 10 µM,[14],6%
same,inhibition,[15],55%
same,inhibition,[16],16%
same,inhibition,[17],37%
same,inhibition,[18],11%
same,inhibition,[19],3%
same,inhibition,[20],-7%
same,inhibition,[21],7%
same,inhibition,[22],1%
same,inhibition,[23],-5%
same,inhibition,[24],18%
same,inhibition,[25],2%
same,inhibition,[26],-7%
same,inhibition,[27],1%
same,inhibition,[28],2%
same,inhibition,[29],1%
same,inhibition,[30],6%
same,inhibition,[31],-6%
same,inhibition,[32],-9%
same,IC50,[33],1300 nM
same,IC50,[34],3800 nM
same,IC50,[35],14000 nM
